Rows were chosen to be rich in hits. Some 1.7% of all compounds tested hit in one or more screens of this group.
Scp-1 inhibitor: inhibitors of human Scp-1 phosphatase; inhibition, % at 20 µM; Recombinant Scp1, phosphopeptide, malachite green phosphate absorbance; actives 0.88% (n = 340,000); Q9GZU7; AID 493091;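 active means inhibition above about 50% at 20 µM, limit read from the data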;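 further: plate controls were DMSO wells with enzyme for no effect and wells lacking enzyme for full effect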
Target sequence (Q9GZU7 76-261 limits assumed): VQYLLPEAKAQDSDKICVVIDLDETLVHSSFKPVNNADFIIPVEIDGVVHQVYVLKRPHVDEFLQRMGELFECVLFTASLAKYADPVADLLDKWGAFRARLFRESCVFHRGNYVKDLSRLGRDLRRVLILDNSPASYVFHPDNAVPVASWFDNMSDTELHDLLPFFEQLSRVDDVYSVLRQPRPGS
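Test system: SCP-1 phosphatase catalytic domain, residues 76-261; measured by: colorimetric phosphate reagent with accelerator and stabiliser, absorbance at 630 nm; timing: enzyme reaction 45 min at room temperature, colour 5 min, stabilisation 30 min; also added: Phosphorylated 17-residue peptide substrate; compound dosing: one concentration, 20 µM, with 1.0% DMSO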
STEP inh: STEP (human) phosphatase inhibition. actives 0.25% (n = 360,000). recombinant STEP, OMFP fluorogenic substrate, fluorescence. inhibition, % at 20 µM. AID 588621;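 active means inhibition at 20 µM, scaled per plate between control wells, above about 37%, limit read from the data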;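 further: 0% = DMSO with enzyme and substrate and 100% = substrate only without enzyme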
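Also added – OMFP at 25 µM · Test system – STEP tyrosine phosphatase · Technique – FITC-channel fluorescence of OMFP product · Schedule – 20 min at room temperature, dark · Evaluation – control-normalized % inhibition with plate pattern correction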
LMPTP inh: blocks human LMPTP phosphatase. inhibition, % at 20 µM. P24666. actives 0.22% (n = 360,000). recombinant LMPTP-A, OMFP fluorogenic substrate, fluorescence intensity. AID 651560;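 active means compounds that cut the enzyme signal by at least half of the control window in the single-dose screen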;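 further: plate controls were DMSO wells with enzyme plus substrate for no effect and substrate without enzyme for full effect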
Target sequence (P24666 whole entry, looked up): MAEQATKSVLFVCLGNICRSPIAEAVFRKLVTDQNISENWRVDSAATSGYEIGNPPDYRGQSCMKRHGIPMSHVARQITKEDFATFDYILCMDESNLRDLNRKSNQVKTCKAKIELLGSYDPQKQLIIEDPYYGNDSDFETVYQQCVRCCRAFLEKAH
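Buffer or medium: Bis-Tris pH 6.0, DTT, detergent; Assay system: LMPTP-A enzyme; Quantity: 0.625 nM enzyme; Detection: endpoint fluorescence intensity; Times: 50 min dark incubation at room temperature; Controls: substrate-only low control, DMSO enzyme-plus-substrate high control; Doses: single 20 µM dose; Read-out: percent inhibition versus substrate-only and uninhibited controls; Reagent: 400 µM OMFP.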
SUMO1 PPI mod: modulators of human SUMO1-mediated protein-protein interactions. AID 602429. SUMO1 binding to a labelled peptide, TR-FRET, 1 h. inhibition, % at 20 µM. actives 0.33% (n = 360,000); in the data active means inhibition above about 37%
Target sequence (P63165 whole entry, looked up): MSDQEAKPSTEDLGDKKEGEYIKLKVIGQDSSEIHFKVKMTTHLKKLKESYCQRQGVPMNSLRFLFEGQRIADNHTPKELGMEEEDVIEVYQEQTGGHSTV
DNMT1 block: blocks human DNA methyltransferase DNMT1 | P26358 | DNMT1 molecular beacon, Hinp1I cleavage, fluorescence | inhibition (reported as % activation of signal), % at 10 µM | actives 0.83% (n = 360,000) | AID 588458; in the data active means inhibition above about 50%
The depositor's hits bear a star; / = not tested or not shown.

SMILES	Scp-1 inhibitor	STEP inh	LMPTP inh	SUMO1 PPI mod	DNMT1 block
Cc1cc(N2CCN(C(=O)c3[nH]c(C(F)(F)F)nc3-c3ccccc3)CC2)c2ccccc2n1	/	-0.9	35.6	11.9	-5.4
O=C(NC1(O)C(=O)c2ccccc2C1=O)c1c(Cl)cccc1Cl	7.4	0.0	3.2	10.3	52.7*
CCOC(=O)[C@H]1[C@H]2COc3cc(OC)ccc3[C@@H]2N2C(=O)N(c3cccc(Cl)c3)C(=O)[C@@]12C	-8.6	1.7	1.5	3.8	-4.3
Clc1ccc(NNc2ccnc3cc(Cl)ccc23)cc1	24.3	-3.1	0.8	-0.2	14.1
COc1ccccc1Nc1ccc2c(O)cc(S(=O)(=O)O)cc2c1	81.5*	97.1*	84.9*	91.6*	94.5*
COc1cccc(C(=O)NC(=S)N2c3ccccc3CC2C)c1OC (configuration not stated)	-5.8	-0.6	-1.3	42.8*	3.4
CC1(C(=O)N2CCN(Cc3ccccc3Cl)CC2)CC1(Cl)Cl (configuration not stated)	-4.7	-3.1	-0.1	7.8	-2.9
COC(=O)[C@]12CCCCC=C1N(CCc1ccc(OC)c(OC)c1)C(=O)[C@H](CC(=O)NCC13CC4CC(CC(C4)C1)C3)C2	/	/	0.5	-2.0	/
COc1ccc(OC)c(-c2csc(NC(=O)Cn3[nH]c(=O)c4ccccc4c3=O)n2)c1	-0.7	4.5	0.2	64.0*	-6.3
COc1ccc(N2CCN(S(=O)(=O)c3c(C)[nH]c(C)c3C(=O)N3CCCCC3)CC2)cc1	27.9	-1.1	-0.6	1.0	-1.9
CC1(C(=O)Nc2ccc3c(c2)OCCO3)CSCC(=O)N1CCCn1ccnc1 (configuration not stated)	/	/	-3.5	-0.5	/
COc1ccccc1CNc1nc(NCc2ccccc2OC)c2sccc2n1	/	1.2	22.6	-5.7	-11.9
Clc1ccc2c(N/N=C/c3cccnc3)ccnc2c1	-3.4	-1.4	6.9	-9.8	11.7
CC(C)CC(=O)c1c[nH]c(C(=O)NCCCN2CCOCC2)c1	-8.0	1.4	-1.3	45.4*	3.1
CCOC(=O)/C(C)=C1\NC(C)(C)Cc2ccccc21	100.8*	1.6	-0.7	1.3	0.5
O=C1c2ccccc2-c2onc3c(N4CCN(CCO)CC4)cc(N4CCN(C(=O)c5ccco5)CC4)c1c23	5.8	5.0	11.5	55.8*	-18.9
C#CCOCCOCCOCCNc1nc(N2CCN(C(=O)CCCCCCCCCCNC(=O)[C@H](CCCCN)n3cc(C[C@@H](C)CC)nn3)CC2)nc(N2CCN(C(=O)CCCCCCCCCCNC(=O)[C@@H]([C@H](C)O)n3cc(C)nn3)CC2)n1	37.6	7.7	6.8	69.8*	-147.8
COc1ccc(COC[C@H](C)[C@H](O)[C@@H](C)[C@H]2OC(=O)[C@@H]2C)cc1	-3.8	-1.1	-1.0	37.8*	-1.6
COCCOC(=O)c1[nH]c2c(c1C)C(=O)CC(c1ccc(N(C)C)cc1)C2 (configuration not stated)	-7.1	4.3	3.5	-2.8	-13.1
NC(=O)c1cc(S(=O)(=O)NCc2ccc(F)cc2)cs1	-5.1	-1.5	-0.5	1.8	-1.0
CC[n+]1cc(-c2ccccc2)nc(N2CCOCC2)n1	98.8*	-1.9	-1.5	-25.2	5.6
O=C(Cc1ccsc1)Nc1ccc(Cl)cc1Cl	25.6	3.4	-1.2	2.4	1.6
COc1cccc(CNc2nc3cc(-c4cccc(C(F)(F)F)c4)sc3c(=O)n2C)c1	/	-0.5	2.9	-7.3	-2.3
CCCC1=NN2C(=N)/C(=C\c3cc(C)n(-c4cccc(C)c4)c3C)C(=O)N=C2S1	-4.4	-1.1	-1.4	-2.5	55.5*
CCOc1ccc(C(C)=O)cc1N1C(=O)C2C3C=CC(O3)C2C1=O (configuration not stated)	-6.5	-0.1	0.2	-2.9	0.8
CC1CC(c2ccccc2)=Nc2ccccc2N1 (configuration not stated)	-2.2	-2.8	0.1	-13.2	-2.0
Cc1cc(N2CCN(c3nc(-c4ccc([N+](=O)[O-])cc4)cs3)CC2)c2ccccc2n1	4.1	4.3	95.4*	-7.0	-14.3
O=C(CCCN1C(=O)C(=Cc2ccc3c(c2)OCO3)SC1=S)Nc1ccc(C(=O)O)c(O)c1	/	-1.3	51.6*	-1.2	2.1
CC(C)c1ccc(S(=O)(=O)N2CCN(CC(=O)c3ccc(O)c(O)c3)CC2)cc1	/	1.8	67.8*	-3.0	3.6
COc1ccccc1CNc1nc(NCc2ccc3occc3c2)c2sccc2n1	/	6.2	18.0	-9.9	-24.3

High-throughput results as filed in PubChem BioAssay.
